# Cneo AK release: Cryptococcus neoformans cell lysis inducers, primary screen, AK release luminescence, single concentration; C. neoformans lysis, adenylate kinase release luminescence, 4 h; normalised: neutral wells 0, clomiphene wells 100; lysis activity, % at 15 µM; 0.2% of 360,000 active; AID 651654, 2012;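 active = mean lysis activity across replicates of at least 80%, whatever share of replicates individually reach that level; inactive = mean lysis activity below 80%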
#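 Test system: log-phase Cryptococcus neoformans yeast cells; Quantity: yeast cell density of 5 × 10^6 cells/mL; Buffer or medium: YPD; Doses: single compound concentration per well; Timing: 4 h at 37 °C static, read 1 h later; Measured by: AK luminescence; Read-out basis: lysis from increased AK signal; Control set: Clomiphene as positive control.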
# SUMO Mot1 rescue: yeast Mot1-301 growth rescue at high temperature, primary screen, SUMOylation pathway inhibitor project, S. cerevisiae, ATP luminescence, 38.5C; S. cerevisiae Mot1-301 growth rescue; percent above DMSO median, 100 means doubled; AID 2716, 2010; growth rescue, % at 18.8 µM; 1% of 320,000 active;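 active = every valid replicate shows activation above 250% relative to neutral control wells; inactive = the rest, any valid replicate at or below 250%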;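 note: OY570 slx delta 5 strain wells were the positive control but not used for scaling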
# C2C12 statin: suppressors of statin myotoxicity in C2C12 myotubes, primary screen, cell-based, single point, plate reader. C2C12 myotubes + simvastatin, ATP luminescence, 48 h; scaled: DMSO 0, geranylgeraniol control 100. rescue of ATP level, % at 7.49 µM. 0.78% of 330,000 active;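 active = mean ATP rescue above about 67%, or every replicate alone reaching that limit, limit read from the data, passing the limit was not always enough; inconclusive = no clear call, values can overlap the other calls; inactive = mean under the limit and some replicate under it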;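 note: myotubes were challenged with 10 µM simvastatin during compound exposure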
# Mot1 SUMO dose: growth restoration of Mot1-301 yeast on galactose, dose response, SUMO pathway inhibitor project, whole organism, S. cerevisiae, ATP luminescence, cherry-picked samples; shares compounds with SUMO Mot1 rescue; S. cerevisiae Mot1-301 galactose growth, 24 h; -100 = growth of slx-deleted rescue strain; growth activity, percent, % at 42 µM; 2,300 tested, under 10 active;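 active = Signal drops as the depositor expects, and the fitted half-maximal dose is no more than ten times the top valid tested dose; inconclusive = Poor fit, or a flat curve whose signal drops by 30% to 70%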;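 note: more negative values mean stronger growth rescue toward the control strain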
# The depositor's hits bear a star; ? = inconclusive; nt = no result shown; + = active, no number. Most compounds without a hit are left out; they make up all but 1.5% or so of the library.
SMILES,Cneo AK release,SUMO Mot1 rescue,C2C12 statin,Mot1 SUMO dose
O=C(C1=C(O)C(=O)N(CCN2CCOCC2)C1c1ccc(F)cc1)c1cc2ccccc2o1 (configuration not stated),-2,-12,20,nt
COc1ccccc1/C=C/C(=O)c1c2c(c(C)[nH]c1=O)CCCC2,6,-13,-184,0
CCOc1ccc(-c2nnc(SCC(=O)N3CCCC3)o2)cc1,0,713*,-6,1
O=C1CCN(Cc2ccccc2)CCN1CCOc1ccccc1,-2,858*,8,0
C[C@@H]1CN([C@@H](C)CO)C(=O)Cc2cc(NC(=O)Nc3cccc4ccccc34)ccc2O[C@H]1CN(C)Cc1ccncc1,13,nt,-15,nt
Cc1ccc(-n2nc3c(=O)n(CCCC(=O)NCc4cccc(F)c4)nc(C)c3c2C)cc1,4,597*,-18,0
C[C@@H]1CN([C@H](C)CO)C(=O)c2cccc(NS(C)(=O)=O)c2O[C@@H]1CN(C)Cc1ccc(Cl)c(Cl)c1,0,nt,20,nt
Cc1ccc(-c2ccc(/C=N/n3cnnc3)o2)cc1Cl,2,20,14,nt
CNC[C@@H]1Oc2ccc(NC(=O)C3CCCCC3)cc2C(=O)N([C@@H](C)CO)C[C@@H]1C,52,nt,22,nt
O=C(C1COc2ccccc2O1)N1CCN(c2nc3ccccc3s2)CC1 (configuration not stated),-1,3,24,nt
CCCCCCCc1n[nH]c(=S)n1Cc1ccccc1,nt,-12,nt,nt
O=C(Nc1ccc(-c2nc3ccccc3o2)cc1)c1ccc(N2CCOCC2)c([N+](=O)[O-])c1,nt,16,nt,nt
CC(C)N=C(Nc1cccnc1)c1ccccc1,-1,-17,-14,nt
CO[C@@H]1CN(C)C(=O)c2cc(NC(=O)C3CC3)ccc2OC[C@H](C)N(C(C)=O)C[C@H]1C,-13,nt,5,nt
CO[C@H]1CN(C)C(=O)c2ccc(NC(=O)Nc3cccc(F)c3)cc2OC[C@H](C)N(C(=O)Nc2c(C)noc2C)C[C@@H]1C,-2,nt,2,nt
CO[C@@H]1CN(C)C(=O)c2cc(NC(=O)C3CC3)ccc2OC[C@H](C)N(C(=O)C2CCOCC2)C[C@@H]1C,-1,nt,9,nt
CO[C@@H]1CN(C)C(=O)c2cc(NC(=O)NC(C)C)ccc2OC[C@@H](C)N(Cc2ccc(-c3ccccn3)cc2)C[C@@H]1C,3,nt,14,nt
O=C(CSc1ncccc1C(=O)O)NC1CCCCC1,-1,420*,34,1
CCOC(=O)C1CCCN(C(=O)/C=C/c2ccc(Cl)cc2)C1 (configuration not stated),nt,420*,nt,-1
COCc1cn(CC[C@H]2CC[C@@H](NC(=O)Nc3ccc(F)cc3)[C@@H](CO)O2)nn1,8,nt,-5,nt
FC(F)(F)c1cccc(Oc2nc(-c3ccccc3)nnc2C(F)(F)F)c1,nt,-10,nt,nt
CO[C@H]1CN(C)C(=O)c2ccc(NC(=O)Nc3ccccc3F)cc2OC[C@@H](C)N(C(C)=O)C[C@@H]1C,3,nt,15,nt
Cn1cnnc1SCC(=O)Nc1ccccc1,0,7,6,nt
COc1ccc(S(=O)(=O)N2CC[C@@H]3[C@@H](CO)Nc4ccc(-c5ccccc5F)cc4[C@@H]32)cc1,6,nt,7,nt
Cc1cccc(OCC(O)CN2C(C)(C)CC(O)CC2(C)C)c1 (configuration not stated),11,571*,-2,0
SMILES,Cneo AK release,SUMO Mot1 rescue,C2C12 statin,Mot1 SUMO dose
CN(C)CC/C=C1/c2cc(F)ccc2Sc2ccc(Cl)cc21,-4,738*,6,0
C[C@@H](NC(=O)[C@@H]1[C@@H](CO)[C@@H]2Cn3c(cccc3=O)[C@@H]2N1CC1CCCC1)c1ccccc1,-3,nt,-3,nt
O=C1C2CCCCN2C(=O)N1CCCCN1CCN(c2ccccc2Oc2ccccc2)CC1 (configuration not stated),1,431*,9,0
COC(=O)c1sc(NC(=O)c2ccc(Cn3cc(Cl)cn3)o2)c(C#N)c1C,0,+,nt,-1
O=C(Nc1ccccc1F)C1CCN(C(=O)Cc2ccccc2)CC1,-1,684*,7,0
COc1ccc(NC(=O)Nc2ccc3c(c2)C(=O)N([C@H](C)CO)C[C@H](C)[C@H](CN(C)C(=O)Nc2ccccc2)OCCCC[C@H](C)O3)cc1,5,nt,6,nt
COCC#Cc1cnc2c(c1)C(=O)N([C@@H](C)CO)C[C@H](C)[C@H](CN(C)C(C)=O)O2,0,nt,-3,nt
O=C(O)c1ccccc1SCC(=O)N1CCOCC1,nt,9,nt,nt
CC(C)c1ccc2c(c1)CCC1C(C)(CN)CCCC21C (configuration not stated),0,617*,-18,-2
C[C@@H]1CN([C@@H](C)CO)C(=O)c2cc(N(C)C)ccc2O[C@@H]1CN(C)Cc1ccc(C(=O)Nc2ccccc2N)cc1,-1,nt,-123,nt
COCCn1c(/C=C/c2ccccc2)nc2ccccc21,-13,-20,nt,nt
COc1cccc(C(CC(=O)NCC2CCCO2)NS(=O)(=O)c2ccc(C)cc2)c1OC (configuration not stated),0,nt,nt,nt
Cc1ccc(S(=O)(=O)N[C@H]2C=C[C@@H](CC(=O)N3CCN(c4ccccc4)CC3)O[C@@H]2CO)cc1,-3,nt,-4,nt
CC(=O)Nc1ccc2c(c1)C(=O)N(C)[C@@H]1CC[C@H](CC(=O)N3CCc4ccccc4C3)O[C@@H]1CO2,-4,nt,-5,nt
O=C(CSc1nc(O)cc(=O)n1-c1ccccc1)NC1CCCCC1,nt,584*,nt,0
Cn1c(CSc2nc3ccccc3s2)nnc1SCC(=O)NCCN1CCOCC1,1,913*,41,0
O=C(/C=C/N1CCOCC1)c1coc2ccccc12,-1,425*,-1,-1
CN(c1ccccc1C(=O)N1CCN(Cc2ccc3c(c2)OCO3)CC1)S(C)(=O)=O,nt,+,nt,0
Cc1cc(-n2c(C)cc(C(=O)COC(=O)CN=C3NS(=O)(=O)c4ccccc43)c2C)no1,0,134,nt,nt
Cc1cc(S(=O)(=O)N2CCCCC2CCNC(=O)C(=O)NCC2CCCO2)ccc1F (configuration not stated),2,391*,-2,0
C[C@@H]1CN([C@@H](C)CO)C(=O)c2cc(C#Cc3ccccc3F)cnc2O[C@@H]1CN(C)C(=O)C1CCC1,-3,nt,19,nt
C[C@H](CO)N1C[C@H](C)[C@H](CN(C)S(C)(=O)=O)Oc2ccc(NC(=O)Cc3ccccc3)cc2CC1=O,0,nt,16,nt
Cc1ccc(S(=O)(=O)N(C)C[C@@H]2Oc3ccc(NC(=O)Cc4ccccc4)cc3CC(=O)N([C@@H](C)CO)C[C@H]2C)cc1,-1,nt,-37,nt
Cc1cccc(N=C2C(=O)Nc3c(Cl)cccc32)c1,2,562*,12,0
C[C@H]1CN([C@@H](C)CO)C(=O)c2cc(NC(=O)Nc3ccccc3)ccc2O[C@@H]1CN(C)Cc1ccc(Oc2ccccc2)cc1,44,nt,-11,nt
C[C@@H]1CN([C@@H](C)CO)C(=O)c2cc(C#Cc3ccc(F)cc3)cnc2O[C@H]1CN(C)Cc1ccccn1,10,nt,nt,nt
CCOC(=O)Cn1nc(Cc2ccccc2)c2ccccc2c1=O,-1,-2,nt,nt
O=C(O)C1C2CCCCC2=C2CCCCC2C1C(=O)c1ccccc1 (configuration not stated),-1,394*,26,0
C[C@@H]1CN([C@H](C)CO)C(=O)c2cc(C3=CCCCC3)cnc2O[C@@H]1CN(C)C(=O)Nc1cccc(F)c1,6,nt,-7,nt
COc1ccc(NC(=O)CSc2nccc(C)n2)cc1,3,+,113*,0

# Bioassay records: PubChem BioAssay, Broad Institute
